Compound activity deposited in PubChem by Sanford-Burnham Center for Chemical Genomics.
LMPTP block: blocks human LMPTP phosphatase; recombinant LMPTP-A, OMFP fluorogenic substrate, fluorescence intensity; inhibition, % at 20 µM; hit rate 0.22% among 360,000;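 active = compounds that cut the enzyme signal by at least half of the control window in the single-dose screen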;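 note: plate controls were DMSO wells with enzyme plus substrate for no effect and substrate without enzyme for full effect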
Target sequence (P24666 whole entry, looked up): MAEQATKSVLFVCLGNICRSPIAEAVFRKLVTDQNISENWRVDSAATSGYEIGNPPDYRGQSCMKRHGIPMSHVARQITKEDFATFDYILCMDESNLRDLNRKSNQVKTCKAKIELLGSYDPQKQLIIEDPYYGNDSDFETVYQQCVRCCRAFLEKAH
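Assay system: LMPTP-A phosphatase enzyme | Input: 0.625 nM enzyme | Also added: Fluorogenic phosphatase substrate OMFP at 400 µM final | Compound dosing: One test concentration per compound, 20 µM, with 3% DMSO overall | Schedule: 50 min enzyme reaction at room temperature, protected from light | Signal: Fluorescence intensity | Benchmarks: no-enzyme and uninhibited controls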
Scp1 inh: blocks human Scp-1 phosphatase activity | Recombinant Scp1, phosphopeptide, malachite green phosphate absorbance | hit rate 0.88% among 340,000 | Q9GZU7 | AID 493091 | inhibition, % at 20 µM;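 active = inhibition above about 50% at 20 µM, limit read from the data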;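 note: plate controls were DMSO wells with enzyme for no effect and wells lacking enzyme for full effect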
Target sequence (Q9GZU7 76-261 limits assumed): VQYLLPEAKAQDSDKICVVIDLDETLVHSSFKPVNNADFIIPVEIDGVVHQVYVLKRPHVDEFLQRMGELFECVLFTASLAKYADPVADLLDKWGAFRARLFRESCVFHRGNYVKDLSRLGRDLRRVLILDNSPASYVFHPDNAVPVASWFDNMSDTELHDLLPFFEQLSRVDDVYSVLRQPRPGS
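Test system: SCP-1 phosphatase catalytic domain, residues 76-261 | Compound dosing: One concentration, 20 µM, with 1.0% DMSO | Schedule: 45 min room-temperature reaction, 5 min colour, 30 min stabiliser | Detection: Absorbance at 630 nm | Read-out basis: % inhibition of SCP-1 phosphate liberation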
UBC9 SUMO inh: blocks human SUMOylation mediated by UBC9; P63279; HTRF SUMOylation assay, SAE1/SAE2 + UBC9, in vitro; inhibition, % at 35 µM; hit rate 0.36% among 290,000; AID 2006; in the data active = inhibition above about 50%, passing the limit was not always enough
Target sequence (P63279 whole entry, looked up): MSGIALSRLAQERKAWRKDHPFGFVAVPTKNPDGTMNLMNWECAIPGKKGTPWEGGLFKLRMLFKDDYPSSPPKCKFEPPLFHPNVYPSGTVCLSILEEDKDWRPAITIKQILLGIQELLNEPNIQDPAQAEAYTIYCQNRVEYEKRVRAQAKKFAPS
STEP block: inhibitors of human striatal-enriched phosphatase STEP; hit rate 0.25% among 360,000; P54829; inhibition, % at 20 µM; recombinant STEP, OMFP fluorogenic substrate, fluorescence;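 active = inhibition at 20 µM, scaled per plate between control wells, above about 37%, limit read from the data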;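 note: 0% = DMSO with enzyme and substrate and 100% = substrate only without enzyme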
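System: STEP (striatal-enriched tyrosine phosphatase) enzyme, cell-free; medium: Bis-Tris pH 6.0 buffer with DTT, detergent; dosing: 20 µM, 1% DMSO; times: reaction 20 min, ambient temperature; detection: fluorescence, 480/540 nm; read-out basis: normalized % inhibition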
DNMT1 inh: blocks human DNA methyltransferase DNMT1 | hit rate 0.83% among 360,000 | DNMT1 molecular beacon, Hinp1I cleavage, fluorescence | P26358 | inhibition (reported as % activation of signal), % at 10 µM; in the data active = inhibition above about 50%
SUMO1 PPI mod: SUMO1-SIM interaction modulation; inhibition, % at 20 µM; hit rate 0.33% among 360,000; SUMO1 binding to a labelled peptide, TR-FRET, 1 h; P63165; in the data active = inhibition above about 37%
Target sequence (P63165 whole entry, looked up): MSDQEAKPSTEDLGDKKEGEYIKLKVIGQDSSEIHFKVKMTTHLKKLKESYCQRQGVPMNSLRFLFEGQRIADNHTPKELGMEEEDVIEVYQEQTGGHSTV
DNMT1 interf DR: shows spectral interference in the DNMT1 beacon assay; shares compounds with DNMT1 inh; molecular beacon fluorescence, spectral interference counter-screen; IC50, µM; 200 tested, under 10 active; call rule not given here
DNMT1 confirm: confirmation of human DNMT1 inhibitors; inhibition, % at 10 µM; shares compounds with DNMT1 inh; hit rate 8% among 2,300; DNMT1 molecular beacon HinP1I cleavage, fluorescence;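 active = average inhibition of at least 30% in the single-concentration confirmation test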
DNMT1 interf: shows spectral interference in the DNMT1 beacon assay; shares compounds with DNMT1 inh; DNMT1 molecular beacon spectral interference counterscreen, fluorescence 485/520; activation (fluorescence interference), % at 10 µM; hit rate 1% among 2,300;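 active = activation of at least 30% at 10 µM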;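 note: DNMT1 catalytic domain with a HinP1I cleavage step and a FAM/dabcyl DNA beacon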
* marks the source's active call; other numbers are inactive results; · = not tested or not shown. Most compounds without a hit are left out; they make up all but 1.9% or so of the library.

SMILES	LMPTP block	Scp1 inh	UBC9 SUMO inh	STEP block	DNMT1 inh	SUMO1 PPI mod	DNMT1 confirm	DNMT1 interf	others
O=C(Nc1ccccc1F)c1ccc(Br)o1	0	1	-12	-2	69*	4	1	-2
CC(/C=N\NC(=O)c1cc(C)oc1C)=C\c1ccccc1	0	-4	2	1	72*	-10	4	4
COc1ccc(O)c(-c2cc(-c3ccccc3[N+](=O)[O-])[nH]n2)c1	-1	-2	-14	0	86*	-5	3	6
COc1ccccc1NC(=O)NCCN1CCCCC1	-3	0	1	3	-1	0	·	·
COc1ccc2nc(NC(=O)c3cccc(-c4cc5ccccc5oc4=O)c3)sc2c1	15	0	24	2	58*	-1	2	-5
CC(=O)Nc1ccc(Cl)cc1-c1ccccc1	0	3	·	-2	0	-1	·	·
Cc1cnn(-c2cc(N/N=C/c3ccc(F)cc3)ncn2)c1	-2	15	-1	0	60*	-1	2	1
Nc1ccc2ccc(O)cc2c1	6	33	·	-2	3	24	·	·
Cc1ccc(NC(=O)N2CCC(=O)N2)cc1	0	-4	-4	0	6	-2	·	·
COc1ccc(-c2cc(C(=O)Nc3cc(Cl)ccc3O)no2)cc1	66*	-4	4	14	54*	-1	1	7
CC(C)OC(=O)CSc1nc(-c2ccc(F)cc2)nc2ccc(F)cc12	0	-7	-7	-8	4	1	·	·
CCCc1c(C)[nH]c2ccc(C(=O)O)cc2c1=S	9	39	2	4	93*	96*	15	1
COCCn1c(SCc2nc3ccccc3c(=O)[nH]2)nc2ccccc2c1=O	-1	-2	12	-2	-3	0	·	·
CCN(CC)CCOc1ccc2c(c1)C(=NO)c1cc(OCCN(CC)CC)ccc1-2	5	13	19	0	61*	-27	34*	-3	DNMT1 interf DR=>99
CC1C(=O)Nc2ccc(S(=O)(=O)N3CCN(c4cccc(C(F)(F)F)c4)CC3)cc2NC1=O (stereo not drawn)	3	6	6	2	0	5	·	·
CCC(=O)Nc1ccc2nc3c(=O)[nH]c(=S)[nH]c3nc2c1	6	67*	26	6	55*	-3	4	3
COc1ccc(OCc2cn(CC(=O)c3ccc(O)cc3)nn2)cc1	0	-2	·	6	57*	8	4	-2
Cc1ccc(C(=O)OCC(=O)NCc2ccco2)s1	4	39	8	0	58*	0	1	-1
O=C(CCNC(=O)c1ccco1)Nc1ccc(Cl)cc1F	0	-6	17	0	0	1	·	·
CN(Cc1cnn(-c2ccc(F)cc2)c1)Cc1nc(Cc2ccccc2)no1	-1	-5	-5	15	-1	2	·	·
Cc1noc(C)c1NC(=O)N(C)C[C@H]1Oc2c(NC(=O)C3CC3)cccc2C(=O)N([C@H](C)CO)C[C@@H]1C	0	0	·	0	3	9	·	·
COc1ccc(NC(=O)CSCC(=O)Nc2ccccc2C(=O)N2CCCCC2)cc1	-1	-5	·	1	1	2	·	·
CCNC(=O)COC(=O)c1cc(-c2ccco2)nc2ccccc12	5	70*	44	0	71*	-2	12	3
COc1ccc(NC(=O)CSc2n[nH]c(=O)n2C2CC2)cc1Cl	1	4	·	1	2	-1	·	·
CCN1C(=O)[C@H]2[C@@H](c3ccc(-c4ccc(Cl)c(Cl)c4)c(OC)c3)N3CCCC[C@@]3(C(=O)OC)[C@H]2C1=O	-3	-11	·	-6	-9	3	·	·
SMILES	LMPTP block	Scp1 inh	UBC9 SUMO inh	STEP block	DNMT1 inh	SUMO1 PPI mod	DNMT1 confirm	DNMT1 interf	others
CCC(C)n1c(NC(=O)c2ccccc2)c(C#N)c2nc3ccccc3nc21 (stereo not drawn)	16	-2	·	3	73*	43*	8	6
COc1ccc(CCn2c(O)cc3nn(-c4nc5ccccc5s4)c(=O)c-3c2C)cc1	53*	62*	63*	11	79*	14	11	44*
CCc1noc(C)c1C(=O)OCC(=O)Nc1cccc(C)c1	-1	-6	·	-3	77*	2	3	3
O=C(COC(=O)c1ccccc1)Nc1ccc2[nH]c(=O)[nH]c2c1	-1	-3	·	-3	0	4	·	·
C=C(C)C1(O)OC(=O)C=C1OC (stereo not drawn)	0	4	10	-3	53*	-2	5	4
CC(C)Oc1ccc(S(=O)(=O)N2CCOCC2)cc1NC(=O)Cc1c(F)cccc1Cl	1	-4	·	1	90*	1	1	2
CCOC(=O)N1CCN(Cc2nc(CC3CC3)no2)CC1	-1	-5	-4	-1	82*	3	3	3
O=C(CCc1nc2ccccc2c(=O)[nH]1)Nc1ccc(F)cc1	-1	0	-11	-4	5	3	·	·
COC(=O)COc1ccc(S(=O)(=O)Nc2ccccc2SC)cc1	-1	-28	3	-1	79*	-1	4	8
CC(C)(Oc1ccc(Cl)cc1)C(=O)NCC(c1ccco1)N1CCCCC1 (stereo not drawn)	-8	-4	·	-1	1	-3	·	·
Clc1ccc(-c2cc3nc(NCc4cccc(Cl)c4)ccn3n2)cc1	4	·	·	3	79*	7	6	9
Cc1ccc(NC(=O)CN2C(=O)S/C(=C\c3ccc(-c4cccc(C(=O)O)c4C)o3)C2=O)cc1	·	·	26	·	·	·	·	·
OC1CCC2CN3CCc4c([nH]c5ccccc45)C3CC2C1 (stereo not drawn)	4	·	·	-4	-8	-17	·	·
COc1ccc(S(=O)(=O)N(C)c2ccc(C(=O)Nc3c(C)n(C)n(-c4ccccc4)c3=O)cc2)cc1	1	-5	13	-2	1	-6	·	·
CCCCn1c(=O)[nH]c2nc3cc(NC(C)=O)ccc3nc2c1=O	0	-3	39	0	3	-23	·	·
CCN1CCN(C(=O)c2ccc(CS(=O)(=O)Cc3ccccc3Cl)o2)CC1	-2	·	·	-3	0	0	·	·
